Bioassay records from PubChem BioAssay.
PRMT1 inh – blocks human protein arginine methyltransferase 1 | Q99873 | recombinant PRMT1, activity-based probe fluorescence polarization | inhibition, % at 2.79 µM | actives 1.3% (n = 370,000) | AID 652257;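 active = inhibition above about 21% made by adding two undisclosed values, limit read from the data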
GSTO1 counter – counter-screen for RBBP9 inhibitors: inhibitors of human GSTO1. recombinant GSTO1, activity-based probe fluorescence polarization. actives 1.1% (n = 300,000). P78417. inhibition, % at 5.96 µM. AID 1974;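 active = inhibition above the campaign mean inhibition plus 3 SD, cut at about 35% in these data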
Target sequence (P78417 whole entry, looked up): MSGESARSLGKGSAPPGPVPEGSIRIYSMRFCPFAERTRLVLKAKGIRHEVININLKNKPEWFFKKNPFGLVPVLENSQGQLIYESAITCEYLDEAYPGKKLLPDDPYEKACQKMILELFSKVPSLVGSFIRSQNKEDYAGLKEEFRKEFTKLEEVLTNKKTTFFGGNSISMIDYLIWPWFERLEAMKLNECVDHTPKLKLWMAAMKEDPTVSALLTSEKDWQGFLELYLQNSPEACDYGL
PAD4 inh – inhibitors of human PAD4; Q9UM07; recombinant PAD4, RCA probe fluorescence polarization; inhibition, % at 6.36 µM; actives 0.41% (n = 330,000); AID 485272;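 active = percent inhibition above a cutoff equal to the mean of all tested compounds plus 3 SD, cut at about 15% in these data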
TDP2 inh – TDP2 (human) inhibition, absorbance primary screen. actives 0.34% (n = 370,000). inhibition, % at 12.8 µM. recombinant TDP2, T5PNP hydrolysis, p-nitrophenol absorbance 415 nm;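 active = inhibition above the mean of all tested compounds plus 3 SD, set per campaign, cut at about 25% in these data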
Target sequence (O95551 whole entry, looked up): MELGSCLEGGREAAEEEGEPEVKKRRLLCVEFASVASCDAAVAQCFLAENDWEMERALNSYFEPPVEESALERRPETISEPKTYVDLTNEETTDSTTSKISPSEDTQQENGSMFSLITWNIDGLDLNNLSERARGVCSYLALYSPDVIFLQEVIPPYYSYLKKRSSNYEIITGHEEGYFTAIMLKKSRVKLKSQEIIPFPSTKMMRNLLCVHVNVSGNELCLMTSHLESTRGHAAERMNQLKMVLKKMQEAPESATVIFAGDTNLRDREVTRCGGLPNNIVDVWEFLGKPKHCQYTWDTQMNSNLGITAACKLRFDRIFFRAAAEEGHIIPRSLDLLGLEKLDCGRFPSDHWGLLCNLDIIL
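Test system: Human TDP2 enzyme | Reagent: 5 mM T5PNP | Compound dosing: 12.8 µM single point, 1% DMSO | Incubation: Enzyme reaction with compound for 2 h at 37 °C | Technique: p-Nitrophenol epi absorbance | Read-out: % inhibition relative to enzyme-containing and enzyme-free wells | Benchmarks: High control without enzyme, low control DMSO plus TDP2 | Replicates: Singlicate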
eLon inh – inhibitors of E. coli Lon protease | P0A9M0 | purified E. coli Lon protease, fluorescence polarization | inhibition, % at 7.94 µM | actives 0.42% (n = 360,000) | AID 602123; in the data active = inhibition above about 13%, passing the limit was not always enough
PRMT1 inh conf – PRMT1 (human) inhibition, FP confirmation; actives 42% (n = 3,300); recombinant His-PRMT1, activity-based probe fluorescence polarization; inhibition, % at 2.79 µM; shares compounds with PRMT1 inh;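 active = mean inhibition across replicates above the hit cutoff derived for the earlier primary screen, cut at about 22% in these data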
A number is an active result; n = inactive; x = not tested or not shown. In the library only some 2.5% were active in any assay of this set; here they are far more common.

SMILES | PRMT1 inh | GSTO1 counter | PAD4 inh | TDP2 inh | eLon inh | PRMT1 inh conf
O=C(O)CSc1ncnc2scc(-c3ccccc3)c12 | n | n | n | n | n | x
Cc1c(C(c2cc(O)ccc2O)c2c(C)n(C)n(-c3ccccc3)c2=O)c(=O)n(-c2ccccc2)n1C | 32.7 | x | x | n | n | n
CC(=O)Nc1ccc(S(=O)(=O)NCC(=O)NNC(=O)c2csc(N3CCOCC3)n2)cc1 | 52.3 | n | n | n | n | n
CCCC(C(=O)O)n1c(O)c(C=C2N=c3ccccc3=N2)sc1=S (centres undefined) | 26 | n | n | n | n | n
Cc1c(O)nc(SC2CC(=O)N(c3ccccc3)C2=O)[nH]c1=O (centres undefined) | n | n | n | n | n | x
CCN(CC)C(=O)CC[C@@H]1CC[C@]2(CCCN(S(=O)(=O)c3ccccc3)C2)O1 | n | x | x | n | x | x
Cc1noc(/C=C/c2ccco2)c1S(=O)(=O)N1CCC(C(=O)NCc2ccco2)CC1 | 32 | n | n | n | n | n
COc1ccc2c(c1)CN1C(=O)N(Cc3ccc(F)cc3)S(=O)(=O)CC21 (centres undefined) | n | x | x | n | x | x
CCOC(=O)N1C(=O)C[C@](Sc2ccc(OC)cc2)(C(=O)N2CCOCC2)[C@H]1c1ccc(OC)cc1 | 47 | x | x | n | x | 43
CC(=O)Nc1nonc1NC(C)=O | n | n | n | n | n | x
Cc1cc(C)cc(N2C(=O)CC(Sc3ncn[nH]3)C2=O)c1 (centres undefined) | 29 | n | n | n | n | 43
Cc1ccc(S(=O)(=O)N2CCOCC2)cc1NC(=O)COc1ccccc1Cc1ccccc1 | n | x | n | n | n | x
O=C(NC1CCN(Cc2ccccc2)CC1)c1cc(S(=O)(=O)N2CCOCC2)ccc1Cl | 113 | x | x | n | n | n
O=C1CC(c2ccc(Cl)cc2)CC(=O)C1CS(=O)(=O)c1ccccc1 (centres undefined) | n | n | n | n | n | x
CN(NC(=O)/C=C/C(=O)O)c1ncc(C(F)(F)F)cc1Cl | 35 | n | n | n | n | n
CCN1CCc2nc(N)sc2C1 | 45.4 | n | n | n | n | 22.5
O=C(O)c1ccc(C=Nn2c(-c3ccc(F)cc3)n[nH]c2=S)cc1 | n | x | x | n | x | x
CCOC(=O)CSC(=S)NC(=O)c1ccc(OC)cc1 | 27.3 | n | n | n | n | 99.8
COc1ccc2cc(C3CC(c4ccco4)=NN3S(=O)(=O)c3ccccc3)c(Cl)nc2c1 (centres undefined) | 29.4 | n | n | n | n | n
O=C(N/N=C/c1ccc(Br)cc1)c1ccc(Br)o1 | n | n | n | n | n | x
COc1ccc(N(CC(=O)NCc2cccs2)S(=O)(=O)c2cccc(C)c2)cc1 | n | x | x | n | n | x
COCc1cc(N2CCN(C(=O)OC(C)(C)C)C[C@@H]2C)ccc1N1CC[C@@H](O)C1 | 50 | x | x | n | x | n
CCOC(=O)Cc1csc(-n2sc3ccccc3c2=O)n1 | 88.2 | n | n | n | n | 89.2
CC(=S)/C=C1\Sc2ccccc2N1C | 39.3 | n | n | n | n | n
CSC1=NSC2=NC(=O)/C(=C\c3coc4ccccc4c3=O)C(=N)N12 | 31.1 | n | n | n | n | 71.6
SMILES | PRMT1 inh | GSTO1 counter | PAD4 inh | TDP2 inh | eLon inh | PRMT1 inh conf
O=C1S/C(=C\c2cccs2)C(=O)N1c1ccc(O)cc1 | n | n | n | n | n | x
O=c1oc2cc(O)ccc2s1 | 86.1 | 53.0 | n | n | n | 33.2
O=C(CCc1nc2ccccc2c(=O)[nH]1)N1CCN(S(=O)(=O)c2ccc(F)cc2)CC1 | n | x | n | n | n | x
C[C@@H]1OC(C2CCCCC2)N(C)[C@H]2C[C@H]3c4cc(N5CCOCC5)ccc4CCN3C[C@@H]12 (some centres undefined) | n | x | x | n | x | x
CC1CCC2(CC1)CCN(CCCOC(=O)Nc1cccc(C(F)(F)F)c1)C2=O (centres undefined) | n | x | x | n | x | x
CC(c1ccccc1)C1C(C#N)=C(N)OC2=C1C(=O)CC(C)(C)C2 (centres undefined) | n | n | n | n | n | x
COc1ccc(-c2csc(C(C)(O)c3ccc(F)c(F)c3)n2)cc1 (centres undefined) | n | x | x | n | n | x
COC(=O)/C=C/S(=O)(=O)c1ccc(NC(C)=O)cc1 | 73 | n | n | n | n | 29
O=C(COC(=O)c1ccc([N+](=O)[O-])o1)NCc1ccccc1 | n | x | n | n | n | x
CC(=O)N1CCc2c(sc(NC(=O)C3CCN(S(=O)(=O)c4cccs4)CC3)c2C(N)=O)C1 | n | n | n | n | n | x
Cc1cc(C)c2c(=O)n(CC(=O)NC3CCCC3)sc2n1 | 83 | n | n | n | n | 89
Cc1c(Cl)cccc1NC(=O)CSc1nnnn1C | n | x | n | n | n | x
O=S1(=O)c2ccc(Br)cc2OC[C@@H](Cc2ccccc2)N1Cc1cn(CCC2OCCO2)nn1 | n | x | x | n | x | x
N#CCC[C@@H]1CC[C@]2(CCCN(C(=O)c3ccco3)C2)O1 | n | x | x | n | x | x
Cc1ccc(C(=O)Nc2nc(-c3ccco3)c(-c3ccco3)s2)o1 | 37.5 | x | x | n | n | 29.2
O=C(N=C1SC2CS(=O)(=O)CC2N1c1ccccc1)c1cccc([N+](=O)[O-])c1 (centres undefined) | n | x | n | n | n | x
CC(C)c1ccc(N2CCN(C(=O)c3ccccc3NC(=O)/C=C\C(=O)O)CC2)cc1 | n | n | n | n | n | x
CC(C)CNC(=O)CSc1nc2scc(-c3ccccc3)c2c(=O)[nH]1 | n | n | n | n | n | x
Cc1ccc(C(=O)NCCn2c(N)c(C#N)c3nc4ccccc4nc32)cc1 | n | n | n | n | n | x
O=C1CC(Sc2nnnn2C2CCCCC2)C(=O)N1c1ccccc1 (centres undefined) | 75 | n | n | n | n | 73
Cc1ccc(OC(=O)COc2ccccc2)c(-n2nc3ccccc3n2)c1 | n | n | n | n | n | x
CCCN1C(=O)SC(CC(=O)Nc2ccccc2)C1=O (centres undefined) | n | n | n | n | n | x
CCCCN(C)C(=O)CSc1nnc(-c2cccnc2)n1C1CCCCC1 | n | x | x | n | x | x
C=CCNC(=S)NC(=O)c1ccc(C)c(Br)c1 | n | n | n | n | n | x
CCC(CO)n1c(SCc2cc(=O)oc3cc(C)ccc23)nc2ccccc2c1=O (centres undefined) | 77.2 | n | n | n | n | 67.0
SMILES | PRMT1 inh | GSTO1 counter | PAD4 inh | TDP2 inh | eLon inh | PRMT1 inh conf
Cc1c(-c2n[nH]c(=S)n2-c2ccc(C(F)(F)F)cc2)nnn1-c1ccccc1 | 30 | n | n | n | n | n
COC(=O)[C@]12C[C@H](CC(=O)NCCCN3CCCC3=O)C(=O)N(Cc3cccc4ccccc34)C1=C[C@H](C(C)(C)C)O[C@@H]2C | n | x | x | n | x | x
Cc1ccc(NC(=O)c2ccc(Cl)c(N3C(=O)C=CC3=O)c2)cc1 | 92 | n | n | n | n | 89
O=C(O)C(Cc1ccccc1)N1C(=O)/C(=C/C=C/c2ccco2)SC1=S (centres undefined) | 61.0 | x | x | n | n | 33.6
Cc1cc(C)c2c(=O)n(CC(=O)Nc3ccc(Br)c(C)c3)sc2n1 | 93 | n | n | n | n | 97
COC(CNC(=O)[C@H](Cc1c[nH]c2ccccc12)NC1(C(=O)NC2CCCCC2)CCCCC1)OC | n | x | x | n | x | x
CCC(=O)NNc1nc2c(F)cccc2s1 | 49 | n | n | n | n | n
C[C@@H]1C=CCCO[C@]12C(=O)Nc1ccccc12 | n | x | x | n | x | x
